Source: ChEMBL document CHEMBL5724801, “EUbOPEN Chemogenomics Library - Multiplex” (2024)
Several values for one entry are separate records, joined by “and”; a condition that tells them apart may be missing. Equal values may be shown once.

Tested on: U2OS
Assay: Multiplex assay against U2OS
Type: toxicity, cell-based
Settings: human
How it was run: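 Compound was added to live cells that had been stained at seeding with Hoechst33342, BioTracker Green Microtubule Cytoskeleton Dye, MitoTracker Red and Annexin V Alexa Fluor 680, and imaging followed on a CQ1 microscope at 37°C and 5% CO2. CellPathfinder machine-learning gating divided cells into Hoechst high-intensity objects or normal cells, normal cells into healthy, pyknosed or fragmented nuclei, and pyknosed cells into mitotic or apoptotic. Tubulin, mitochondrial-mass and membrane-permeability phenotypes are per cents of healthy-nucleus cells.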

[1] = 12 h, 1 µM, compound concentration 1 uM
[2] = 12 h, 10 µM, compound concentration 10 uM
[3] = 24 h, 1 µM, compound concentration 1 uM
[4] = 24 h, 10 µM, compound concentration 10 uM
[5] = 48 h, 1 µM, compound concentration 1 uM
[6] = 48 h, 10 µM, compound concentration 10 uM

Structure (SMILES): COc1cc2nc(N3CCN(C(=O)COc4c(OC)cccc4C(C)C)CC3)nc(N)c2cc1OC.Cl.Cl
- Population Apoptotic (%) [1]: 67% and 33%
- Population Fragmented Nuclei (%) [1]: 21% and 10%
- Population Healthy Nuclei (%) [1]: 66% and 84%
- Population Hoechst High Intensity Objects (%) [1]: 3% and 2%
- Population Membrane Permeable-Phenotype (%) [1]: 10%
- Population Mitochondria Different-Phenotype (%) [1]: 5% and 6%
- Population Mitotic Cells (%) [1]: 32% and 66%
- Population Normal (%) [1]: 96% and 97%
- Population Pyknosed Nuclei (%) [1]: 11% and 4%
- Population Tubulin-Different-Phenotype (%) [1]: 6%
- Total Cell Count [1]: 256 and 136
- Population Apoptotic (%) [2]: 55% and 66%
- Population Fragmented Nuclei (%) [2]: 30% and 19%
- Population Healthy Nuclei (%) [2]: 43% and 48%
- Population Hoechst High Intensity Objects (%) [2]: 3% and 0%
- Population Membrane Permeable-Phenotype (%) [2]: 60% and 54%
- Population Mitochondria Different-Phenotype (%) [2]: 55% and 65%
- Population Mitotic Cells (%) [2]: 44% and 33%
- Population Normal (%) [2]: 96% and 99%
- Population Pyknosed Nuclei (%) [2]: 25% and 32%
- Population Tubulin-Different-Phenotype (%) [2]: 75% and 68%
- Total Cell Count [2]: 233 and 151
- Population Apoptotic (%) [3]: 84% and 80%
- Population Fragmented Nuclei (%) [3]: 21% and 15%
- Population Healthy Nuclei (%) [3]: 67% and 77%
- Population Hoechst High Intensity Objects (%) [3]: 3% and 0%
- Population Membrane Permeable-Phenotype (%) [3]: 6% and 10%
- Population Mitochondria Different-Phenotype (%) [3]: 8% and 7%
- Population Mitotic Cells (%) [3]: 15% and 20%
- Population Normal (%) [3]: 96% and 99%
- Population Pyknosed Nuclei (%) [3]: 11% and 6%
- Population Tubulin-Different-Phenotype (%) [3]: 4% and 5%
- Total Cell Count [3]: 297 and 154
- Population Apoptotic (%) [4]: 76% and 87%
- Population Fragmented Nuclei (%) [4]: 30% and 20%
- Population Healthy Nuclei (%) [4]: 36% and 40%
- Population Hoechst High Intensity Objects (%) [4]: 9% and 12%
- Population Membrane Permeable-Phenotype (%) [4]: 40% and 49%
- Population Mitochondria Different-Phenotype (%) [4]: 49% and 50%
- Population Mitotic Cells (%) [4]: 24% and 12%
- Population Normal (%) [4]: 90% and 87%
- Population Pyknosed Nuclei (%) [4]: 33% and 39%
- Population Tubulin-Different-Phenotype (%) [4]: 50% and 60%
- Total Cell Count [4]: 246 and 185
- Population Apoptotic (%) [5]: 83% and 75%
- Population Fragmented Nuclei (%) [5]: 20% and 16%
- Population Healthy Nuclei (%) [5]: 70% and 72%
- Population Hoechst High Intensity Objects (%) [5]: 2% and 3%
- Population Membrane Permeable-Phenotype (%) [5]: 6% and 7%
- Population Mitochondria Different-Phenotype (%) [5]: 6%
- Population Mitotic Cells (%) [5]: 16% and 25%
- Population Normal (%) [5]: 97% and 96%
- Population Pyknosed Nuclei (%) [5]: 8% and 11%
- Population Tubulin-Different-Phenotype (%) [5]: 4% and 6%
- Total Cell Count [5]: 441 and 225
- Population Apoptotic (%) [6]: 88% and 93%
- Population Fragmented Nuclei (%) [6]: 40% and 24%
- Population Healthy Nuclei (%) [6]: 21% and 23%
- Population Hoechst High Intensity Objects (%) [6]: 31% and 32%
- Population Membrane Permeable-Phenotype (%) [6]: 13% and 27%
- Population Mitochondria Different-Phenotype (%) [6]: 30% and 10%
- Population Mitotic Cells (%) [6]: 11% and 6%
- Population Normal (%) [6]: 68% and 67%
- Population Pyknosed Nuclei (%) [6]: 38% and 51%
- Population Tubulin-Different-Phenotype (%) [6]: 13% and 24%
- Total Cell Count [6]: 296 and 180

Structure (SMILES): COc1c(Nc2ccc(S(C)(=O)=O)nc2C)ncnc1OC1CCN(C(=O)OC(C)C)CC1 [ADP-597]
- Population Apoptotic (%) [1]: 82% and 75%
- Population Fragmented Nuclei (%) [1]: 23% and 13%
- Population Healthy Nuclei (%) [1]: 68% and 78%
- Population Hoechst High Intensity Objects (%) [1]: 2% and 3%
- Population Membrane Permeable-Phenotype (%) [1]: 7% and 11%
- Population Mitochondria Different-Phenotype (%) [1]: 1%
- Population Mitotic Cells (%) [1]: 17% and 25%
- Population Normal (%) [1]: 97% and 96%
- Population Pyknosed Nuclei (%) [1]: 8%
- Population Tubulin-Different-Phenotype (%) [1]: 5% and 2%
- Total Cell Count [1]: 208 and 95
- Population Apoptotic (%) [2]: 93% and 85%
- Population Fragmented Nuclei (%) [2]: 27% and 10%
- Population Healthy Nuclei (%) [2]: 60% and 77%
- Population Hoechst High Intensity Objects (%) [2]: 8% and 4%
- Population Membrane Permeable-Phenotype (%) [2]: 7%
- Population Mitochondria Different-Phenotype (%) [2]: 2% and 3%
- Population Mitotic Cells (%) [2]: 6% and 14%
- Population Normal (%) [2]: 91% and 95%
- Population Pyknosed Nuclei (%) [2]: 11%
- Population Tubulin-Different-Phenotype (%) [2]: 4% and 1%
- Total Cell Count [2]: 266 and 128
- Population Apoptotic (%) [3]: 88% and 80%
- Population Fragmented Nuclei (%) [3]: 24% and 12%
- Population Healthy Nuclei (%) [3]: 67% and 79%
- Population Hoechst High Intensity Objects (%) [3]: 3%
- Population Membrane Permeable-Phenotype (%) [3]: 7% and 8%
- Population Mitochondria Different-Phenotype (%) [3]: 3%
- Population Mitotic Cells (%) [3]: 11% and 20%
- Population Normal (%) [3]: 96%
- Population Pyknosed Nuclei (%) [3]: 7% and 8%
- Population Tubulin-Different-Phenotype (%) [3]: 3% and 5%
- Total Cell Count [3]: 239 and 129
- Population Apoptotic (%) [4]: 88% and 83%
- Population Fragmented Nuclei (%) [4]: 30% and 11%
- Population Healthy Nuclei (%) [4]: 61% and 80%
- Population Hoechst High Intensity Objects (%) [4]: 6% and 5%
- Population Membrane Permeable-Phenotype (%) [4]: 8% and 6%
- Population Mitochondria Different-Phenotype (%) [4]: 2% and 4%
- Population Mitotic Cells (%) [4]: 12% and 16%
- Population Normal (%) [4]: 93% and 94%
- Population Pyknosed Nuclei (%) [4]: 8%
- Population Tubulin-Different-Phenotype (%) [4]: 4% and 1%
- Total Cell Count [4]: 305 and 155
- Population Apoptotic (%) [5]: 80% and 81%
- Population Fragmented Nuclei (%) [5]: 19% and 20%
- Population Healthy Nuclei (%) [5]: 72% and 67%
- Population Hoechst High Intensity Objects (%) [5]: 2%
- Population Membrane Permeable-Phenotype (%) [5]: 6% and 5%
- Population Mitochondria Different-Phenotype (%) [5]: 5% and 4%
- Population Mitotic Cells (%) [5]: 19% and 18%
- Population Normal (%) [5]: 97%
- Population Pyknosed Nuclei (%) [5]: 7% and 12%
- Population Tubulin-Different-Phenotype (%) [5]: 2%
- Total Cell Count [5]: 339 and 185
- Population Apoptotic (%) [6]: 79% and 92%
- Population Fragmented Nuclei (%) [6]: 24% and 10%
- Population Healthy Nuclei (%) [6]: 62% and 77%
- Population Hoechst High Intensity Objects (%) [6]: 6% and 3%
- Population Membrane Permeable-Phenotype (%) [6]: 6% and 4%
- Population Mitochondria Different-Phenotype (%) [6]: 4% and 0%
- Population Mitotic Cells (%) [6]: 20% and 8%
- Population Normal (%) [6]: 93% and 96%
- Population Pyknosed Nuclei (%) [6]: 13% and 11%
- Population Tubulin-Different-Phenotype (%) [6]: 2%
- Total Cell Count [6]: 356 and 223
